Results reported in the EternaBench riboswitch data.

System: MS2 coat protein
Assay: apparent Kd, MS2 coat protein; higher = weaker binding; RNA-MaP array; FMN 200 µM where present
Procedure, shortened: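 Each design was made on Illumina sequencing-chip clusters by stalled E. coli RNA polymerase and titrated with SNAP-549-labelled MS2 coat protein from 0.7 or 1.5 nM, doubling to 3 µM, in the absence and then the presence of constant ligand. The buffer was 100 mM Tris-HCl pH 7.5, 80 mM KCl, 4 mM MgCl2, BSA, DTT, yeast tRNA and Tween-20. The apparent Kd is the median of filtered per-cluster fits of binding curves, with green signal normalised to red-channel RNA signal and control-cluster median Fmax.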

[1] = designed as: ON switch for flavin mononucleotide, no ligand
[2] = ligand present: flavin mononucleotide, designed as: ON switch for flavin mononucleotide
[3] = designed as: OFF switch for flavin mononucleotide, no ligand
[4] = ligand present: flavin mononucleotide, designed as: OFF switch for flavin mononucleotide

Sequence	apparent Kd [1]	apparent Kd [2]	apparent Kd [3]	apparent Kd [4]
AUCGGUCCGUAGAAGGGUGACAUGAGGAUCACCCAUGUGCCGUGUGCAUUUAUGCCUCCACGGCCACAGGAUAUACGGAGUUGA	80.1 nM	39.1 nM	–	–
AAAAAACAUGAGGAUCACCCAUGUCCUCGGACAUGAGGAUAUGUACAGACUUCGGUCUGUACAGAAGGCAUGUCAA	658 nM	585 nM	–	–
AUCAGCUCGUCAGGAUAUACGUCACUGCGUCAGCAGUGUGGUAAGAUGACAUGAGGAUCACCCAUGUAGAAGGGACGAGCUGAU	–	–	6.82 nM	15.8 nM
GUAGCUAUCGGAGGAUAUUCAUACCGGAAACGGACAUGAGGAUCACCCAUGUGGCGAAAGCCGUGGGAGAAGGCCGAUAGCUAC	875 nM	43 nM	–	–
UGGAUCAUCGGAGGAUAUCAUGUAAAUACAUGAGGAUCACCCAUGUCGUACGAGAGUACGGAGAUUGAGAAGGCCGAUGAUCCU	24.6 nM	15.4 nM	–	–
UUACUACAUGAGGAUCACCCAUGUCAGGAUAUUGUCUAUACCGUGGAAGCUGUGUCGAUAAGAAGGGACUGUAU	–	–	20.5 nM	34.8 nM
GUCAGCUCGUGAGGAUAUACAUGUGCUGGAGACAGCAUUAUAUUUUUCACAUGAGGAUCACCCAUGUAGAAGGCACGAGCUGAU	–	–	16.5 nM	27.4 nM
GCGUCUCCUGUCAGGAUAUGCACCGGCUCGCCGGCGUAGAAGGGACAUGAGGAUCACCCAUGUGGUCUACACUU	–	–	–	339 nM
GUCGUGUGAGGAUAUGAUUAAUAGACGGGAUUGCGACUGCAUCAGAAGGCACAUGAGGAUCACCCAUGUAUGAA	–	–	19.4 nM	63.5 nM
AUCAGCUCGUCAGGAUAUACGUCACUGCGUCAGCAGUGUGGUAAGAUCACAUGAGGAUCACCCAUGUAGAAGGCACGAGCUGAU	–	–	8.44 nM	9.04 nM
UGGUACAUCGGAGGAUAUCAUGUAGAUACAUGAGGAUCACCCAUGUCGUACGAGAGUACGGAGAUUGAGAAGGCCGAUGUACCU	30.7 nM	16.4 nM	–	–
GUGAAACAUGAGGAUCACCCAUGUGAGGAUAUGUUUUAGUACUGCUGACAGUACAUCUAUAGAAGGCACAAUGG	–	–	34.8 nM	54.8 nM
CUUAGACAUGAGGAUCACCCAUGUCAGGAUAUCGUCUACCUGUGGAAACACAGGUAGACGAGAAGGGAUGUGUU	–	–	51.6 nM	41.4 nM
GGAUUACAAAUUUAUUUAAUUCACAUGAGGAUCACCCAUGUGUAGGAUAUGCUAGUUAAGUAAUAGCAGAAGGACAUGUGCCUU	–	–	8.82 nM	9.26 nM
AAAGAUCCUCAGAAGGGCUCGUCCUAUAAGAUAGCAGGAUAUGAGGAGAUUGCCAAACAUGAGGAUCACCCAUGUAGUUGGAGU	83.5 nM	14.8 nM	–	–
GCCGGAGAAGGAUAUACAUGAGGAUCACCCAUGUUCUUGGGCGAAAUAAAUUCCUAGAGUAGAAGGUCUAGGCA	–	–	18.7 nM	41.5 nM
UUACUCAUGUAAGGAUAUGUAGCCGUUUCGGCUGCAGAAGGUACUAUAAUACAUGAGGAUCACCCAUGUCUUUUUAAUUUAGAC	69.3 nM	39.8 nM	–	–
AUAUAUAUAAAGAAGGUGCCAGCGAGAGCUGCACAUGAGGAUCACCCAUGUUGUCGGUGACGACGCAAGGAUAUUUAUAUAUAU	31.6 nM	7.28 nM	–	–
ACAUGAGGAUCACCCAUGUGGAGUGAAGAAGGUGGUUACUUAUGACUCUCCCAUGUACAUAGGACUGAGGAUAUUCUAAUAAUU	88.5 nM	81.7 nM	–	–
UUUCUCUGGGCGUCUUCUUACAUGAGGAUCACCCAUGUUUCAUAGGAUAUGCUAUAGUGUUACAUGCAGAAGGAUGUUUGUUUU	–	–	234 nM	474 nM
AAGCGCUACAUGAGGAUCACCCAUGUUCCGAGGCAGAUUUCACAGGAUAUCCCAAUUGGCCCAAGGGAGAAGGGUGAUGGCCAA	79.1 nM	23.6 nM	–	–
AAUAUGUUGCAGAAGGCUAUGUUGUGGUAGUACCUCAUGACAUGAGGAUCACCCAUGUUUGUGUUGGAGGAUAUGCAAUAUAUU	–	–	12.7 nM	40.6 nM
GGGACUUACGAGAAGGGCUACAUGAGGAUCACCCAUGUAAAUCUUCGGGUAGCAGGAUAUCGGCGGCUACAGGAGGGCCAAGUC	–	–	14.3 nM	90.7 nM
